A selection: hits, their analogues and other compounds. The true share with any hit is near 1.2%.
HCV NS3 hel inh = HCV NS3 helicase inhibition. inhibition, % at 10.9 µM. NS3 helicase DNA unwinding, Cy5 molecular beacon fluorescence. AID 1800. 290,000 tested, 0.56% active;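 active means inhibition above the mean of all tested compounds plus 3 SD, set per campaign, cut at about 35% in these data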;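 further: 0% = DMSO wells and 100% = thioflavine S control wells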
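assay system = NS3 helicase fragment of HCV | buffer or medium = MOPS pH 6.5, MgCl2, DTT, Tween20, BSA | timing = 60 min unwinding reaction at 25 °C after ATP addition | signal = Cy5 beacon fluorescence read at start and 1 h | read-out basis = % inhibition of unwinding | control set = low DMSO, high thioflavine S at 110 µM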
core dimer inh = blocks dimerization of HCV core protein; TR-FRET GST/Flag-core106 dimerization, 1536-well; inhibition, % at 5 µM; 300,000 tested, 0.33% active;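 active means inhibition above the mean of all tested compounds plus 3 SD, set per screening campaign, cut at about 45% in these data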
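System – GST-tagged and Flag-tagged HCV core protein residues 1-106 · Repeats – one well for each compound · Technique – TR-FRET 671 and 617 nm emission · Doses – one concentration, 5 µM, in 0.5% DMSO · Times – 4 h, 22.5 °C incubation · Also added – Eu donor and XL665 acceptor anti-tag antibodies · Measure – percent inhibition of core106 dimerization signal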
EBNA-1 inh = blocks EBNA-1 binding to DNA | inhibition, % at 14.8 µM | EBNA-1 DNA binding, fluorescence polarization | 300,000 tested, 0.34% active; in the data active means inhibition above about 28%
ZTA counter = counter-screen for EBNA-1 inhibitors: inhibitors of Epstein-Barr virus ZTA; P03206; ZTA-DNA binding, fluorescence polarization; inhibition, % at 11 µM; 320,000 tested, 0.15% active; in the data active means inhibition above about 33%
Target sequence (P03206 whole entry, looked up): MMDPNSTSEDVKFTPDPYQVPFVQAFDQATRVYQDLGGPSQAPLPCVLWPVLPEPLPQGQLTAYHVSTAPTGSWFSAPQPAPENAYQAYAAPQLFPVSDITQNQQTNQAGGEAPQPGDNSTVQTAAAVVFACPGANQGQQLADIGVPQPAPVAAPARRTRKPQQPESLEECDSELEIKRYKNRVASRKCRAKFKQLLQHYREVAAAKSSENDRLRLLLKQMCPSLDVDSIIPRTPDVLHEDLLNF
NS3 helicase cf = confirmation of Hepatitis C virus NS3 helicase inhibitors; NS3 helicase DNA unwinding, Cy5 molecular beacon fluorescence; inhibition, % at 10.9 µM; 1,600 tested, 31% active; shares compounds with HCV NS3 hel inh;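 active means inhibition above the mean of all tested compounds plus 3 SD, cutoff set per campaign, cut at about 36% in these data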
DNA FID counter = counter-screen for HCV NS3 helicase inhibitors: DNA intercalator displacement; shares compounds with HCV NS3 hel inh; DNA fluorescent intercalator displacement, fluorescence; inhibition, % at 7.9 µM; 1,600 tested, 4% active; in the data active means inhibition above about 37%;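 further: 0% = vehicle and 100% = reference compound; higher means more displacement of ethidium bromide from the DNA hairpin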
Starred values were filed as active, the others as inactive; x = not tested or not shown; + = active, no number.

SMILES	HCV NS3 hel inh	core dimer inh	EBNA-1 inh	ZTA counter	others
C#CCOCCOCCOCCNc1nc(N2CCN(C(=O)CCCCCCCCCCNC(=O)[C@@H](CCSC)n3cc(CCO)nn3)CC2)nc(N2CCN(C(=O)CCCCCCCCCCNC(=O)[C@@H]([C@H](C)O)n3cc(C)nn3)CC2)n1	x	18	4	6
O=C(Nc1nnc(-c2ccc3c(c2)CCCC3)o1)c1c(F)cccc1F	-1	4	-4	-6
COc1ccc(CCNC(=O)c2ccc3nc(-c4ccco4)c(-c4ccco4)nc3c2)cc1OC	52*	57*	3	-12	NS3 helicase cf=41*;DNA FID counter=-8
O=C(Cc1ccccc1)Nc1scc(-c2ccccc2)c1C(=O)N1CCOCC1	8	-1	3	-2
CC(C)C(NC(=O)c1c(F)cccc1F)C(=O)N1CCN(S(=O)(=O)c2ccc(F)cc2)CC1 (stereo not drawn)	x	x	x	11
Cn1cccc1CC(=O)NNC(=S)NC(=O)c1ccc(F)cc1	45*	0	1	-1	NS3 helicase cf=-10;DNA FID counter=-3
C=CCn1cc(CN2CCC(C(=O)Nc3cccc(-c4cccc(Cl)c4)c3)CC2)c(C)n1	-72	-7	-18	-12
COC(=O)c1ccc(Cn2nnc3c(=O)[nH]c(C4CCCN(S(=O)(=O)c5cccc(Cl)c5)C4)nc32)cc1 (stereo not drawn)	38*	32	-6	-19	NS3 helicase cf=-3;DNA FID counter=-40
O=C(NNC(=O)c1cc2ccccc2cc1O)Nc1ccccc1F	46*	-11	-1	-2	NS3 helicase cf=-8;DNA FID counter=-4
Cc1cc(N2C(=O)C(O)=C(C(=O)c3cc4ccccc4o3)C2c2ccc([N+](=O)[O-])cc2)no1 (stereo not drawn)	24	16	14	15
O=C(O)C1Nc2ccc(Br)cc2C2C=CCC12 (stereo not drawn)	43*	23	22	24	NS3 helicase cf=88*;DNA FID counter=-4
Cc1c(C(=O)NC(=S)NCc2cccnc2)cccc1[N+](=O)[O-]	2	-8	-2	-2
CCn1nc(C)cc1C(=O)N1CCCC(N(C)CCc2ccc(OC)c(OC)c2)C1 (stereo not drawn)	5	10	-11	-3
CCC(C)(C(=O)NC1CCCCC1)N(Cc1ccco1)C(=O)c1ccc2c(c1)OCO2 (stereo not drawn)	36*	2	9	14	NS3 helicase cf=-3;DNA FID counter=-36
COC(=O)c1c(-c2ccccc2)csc1N1C(=O)Nc2ccccc2N1O	19	9	0	11
O=C(O)c1ccc(-c2ccco2)n1Cc1ccccc1	45*	0	-11	-19	NS3 helicase cf=-30;DNA FID counter=-5
CSc1nnc2c(n1)OC(c1ccccn1)N(C(C)=O)c1ccccc1-2 (stereo not drawn)	-9	3	-3	-6
O=C1NN(c2ccc(Cl)cc2)C(=O)/C1=C\c1ccc(-c2cccc(C(=O)O)c2)o1	46*	x	x	x	NS3 helicase cf=66*;DNA FID counter=15
c1ccc(COc2ccc(Oc3nc(N4CCCCC4)nc(N4CCOCC4)n3)nn2)cc1	-7	3	13	7
COc1ccc(-n2c(C)c3c(OC)cccc(=O)c3c2C)cc1	11	11	7	13
CCOC(=O)C(CC)(CCC(=O)OC)c1csc(Nc2ccccc2O)n1 (stereo not drawn)	40*	1	-8	-11	NS3 helicase cf=4;DNA FID counter=-23
O=C(O)CSc1cc(NS(=O)(=O)c2ccc(Cl)cc2)c2ccccc2c1O	43*	-12	3	11	NS3 helicase cf=50*;DNA FID counter=45*
O=C1c2ccccc2-c2c1cccc2C(=O)N1CCN(C(=O)c2ccco2)CC1	12	4	-5	6
O=C(O)CCCNc1cc(N2CCN(C(=O)c3ccco3)CC2)c2noc3c2c1C(=O)c1ccccc1-3	37*	-102	81*	149*	NS3 helicase cf=72*;DNA FID counter=-26
CN=c1scc(-c2cccs2)n1/N=C/c1ccc(O)c(O)c1O	54*	7	-2	0	NS3 helicase cf=-8;DNA FID counter=13
SMILES	HCV NS3 hel inh	core dimer inh	EBNA-1 inh	ZTA counter	others
COC/C=C/C1=CC2=CC(=O)C(C)(OC(=O)c3cnc4ccccc4n3)C(=O)C2=CN1C1CCCCC1 (stereo not drawn)	38*	25	0	-3	NS3 helicase cf=10;DNA FID counter=-13
CNCC(=O)Nc1c(C)n[nH]c1C	40*	-4	6	-4	NS3 helicase cf=4;DNA FID counter=15
Cc1cccc(C)c1NC(=O)CN(C)S(=O)(=O)c1ccc(-c2ccc(=O)[nH]n2)s1	22	27	-19	-13
Cc1nnc2sc(SCC(=O)Nc3nccs3)nn2c1=O	40*	0	-4	-7	NS3 helicase cf=5;DNA FID counter=2
CCN1CCN(CC(=O)c2ccc(OC)cc2)CC1	-7	2	2	6
Cc1nnc(-c2ccco2)c2cn(-c3cccc(Br)c3)nc12	39*	28	0	4	NS3 helicase cf=4;DNA FID counter=9
CC1(C(=O)N2CCC(CC3CC(c4cccc(Br)c4)=NO3)(C(=O)NCC3CCCCC3)CC2)CC1 (stereo not drawn)	-20	1	-1	-4
Nc1c(C(=O)Nc2ccc(S(=O)(=O)N3CCCC3)cc2)sc2nc3cc4c(cc3cc12)CCC4	8	29	-20	-6
Fc1ccccc1/C=N/n1c(COc2ccccc2)n[nH]c1=S	50*	2	-2	11	NS3 helicase cf=9;DNA FID counter=-12
Cc1sc(NC(=O)/C=C/C(=O)O)c(C(N)=O)c1-c1ccc(C(C)(C)C)cc1	36*	9	0	12	NS3 helicase cf=60*;DNA FID counter=-14
Cc1ccc(OCC(=O)Nc2nc(C)c(Cl)cc2Cl)c([N+](=O)[O-])n1	x	x	x	-11
CCCc1cc(=O)oc2cc(C)cc(OCC(=O)NCCCN3CCCC3=O)c12	4	-1	-6	0
Cc1ccc(NC(=O)Nc2cccs2)cc1	3	1	3	-6
Cc1ccc(NC(=O)CCn2cnc3ccccc3c2=O)cc1	-2	0	0	11
C=CCOc1c(Cl)cc(CNc2ccc(N(C)C)cc2)cc1OC	51*	-43	+	+	NS3 helicase cf=23;DNA FID counter=21
CCNc1ccc(Br)cc(C(=O)/C=C/c2ccc3c(c2)OCO3)c1=O	47*	58*	12	6	NS3 helicase cf=41*;DNA FID counter=-5
COc1ccc(CNc2ncnc(N)n2)cc1	2	-1	1	-6
CCOC(=O)c1cc(-c2ccc(/C=C3/C(=O)NC(=O)C(C#N)=C3C)o2)ccc1Cl	50*	26	-1	-8	NS3 helicase cf=71*;DNA FID counter=75*
C=CCOc1c(Cl)cc(CNc2ccc(C)c(Cl)c2)cc1OC	-10	-15	-2	7
Cc1cc(C)c(/C([O-])=C(/C(=S)Nc2ccc(SC(F)F)cc2)[n+]2ccccc2)cc1C	-16	15	-6	0
O=C(NCC1CCCO1)c1cc2nc(-c3ccco3)cc(C(F)(F)Cl)n2n1 (stereo not drawn)	51*	-15	-11	3	NS3 helicase cf=-10;DNA FID counter=-14
CCC1C/C(=C/c2ccco2)C(=O)/C(=C/c2ccco2)C1 (stereo not drawn)	46*	24	5	14	NS3 helicase cf=77*;DNA FID counter=12
CCCCN(C(=O)c1cccc(N2C(=O)c3ccccc3C2=O)c1)c1c(N)n(CC(C)C)c(=O)[nH]c1=O	x	x	x	-4
COc1ccc(OCC(=O)Nc2ccc3c(c2)nc(CCn2ccccc2=O)n3C)cc1	45*	4	-7	-9	NS3 helicase cf=-16;DNA FID counter=-34
CCN(CC)c1ccc2cc(C=O)c(=O)oc2c1	-1	0	-11	-1
